Reference: paper PMC6644362 (ACS Omega, 2018)
“And” between values parts separate entries of the source, which are not always exact repeats. Equal values may be shown once.

Experiments:
recombinant human TK2 [1] = target: T1, recombinant human TK2 (Homo sapiens, UniProt O00142); experiment: Isothermal titration calorimetry; assay type: binding
T1 sequence (O00142 56-265 limits assumed): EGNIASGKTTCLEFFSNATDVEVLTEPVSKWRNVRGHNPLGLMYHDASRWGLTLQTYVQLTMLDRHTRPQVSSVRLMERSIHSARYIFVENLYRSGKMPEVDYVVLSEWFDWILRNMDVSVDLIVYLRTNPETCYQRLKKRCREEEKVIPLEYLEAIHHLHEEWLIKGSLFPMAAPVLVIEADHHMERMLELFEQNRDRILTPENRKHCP
Outline: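 Calorimetry at 25 °C used 40 μM TK2 (dTTP-bound or dTTP-free) dialysed into 10 mM Tris/HCl pH 7.9, 1 mM MgCl2. Ligands were in dialysis buffer at 1–3 mM syringe concentration, also ATPγS into enzyme–dT/dC complexes. There was one 2 μL control injection, then 24 × 8 μL injections at 500 s intervals. Blanks were ligand into buffer and buffer into enzyme. Best-fit model per ligand; Kd = 1/KB.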

[2] = target: human recombinant dC kinase (dCK) (Homo sapiens, UniProt P27707); experiment: ITC titration of ATPγS to dCK in the presence and absence of dC; assay type: binding
human recombinant dC kinase (dCK), sequence (P27707 whole entry): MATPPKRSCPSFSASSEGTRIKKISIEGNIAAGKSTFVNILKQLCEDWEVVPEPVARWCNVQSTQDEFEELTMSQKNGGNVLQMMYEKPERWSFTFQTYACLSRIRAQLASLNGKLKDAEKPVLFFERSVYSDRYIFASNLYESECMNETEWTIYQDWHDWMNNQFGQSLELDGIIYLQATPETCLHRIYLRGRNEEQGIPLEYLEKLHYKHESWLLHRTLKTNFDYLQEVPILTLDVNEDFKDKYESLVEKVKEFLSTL

recombinant human TK2 [3] = target: T1, recombinant human TK2; experiment: Intrinsic tryptophan fluorescence; assay type: binding; conditions: for Kd / ΔFmax: mean ± SD; for fa (fractional accessibility) / Ka (quenching constant of the accessible fraction): modified Stern–Volmer equation; for fractional initial accessible fluorescence: summary of Table 2, dTTP-bound or dTTP-free TK2; for quenching of the fluorescence emission on addition of ligand: titrated to dTTP-bound or dTTP-free TK2, 0.5–4000 μM
TK2 = conditions: feedback inhibition, enzyme kinetic experiments; cited from earlier work
[4] = titrated to E–dC complex, 25 °C
[5] = titrated to E–dT complex, 25 °C
[6] = Kd (equilibrium binding constant), dTTP-bound TK2, one-site specific binding model
[7] = dTTP-bound TK2, 2 μM TK2, 21 °C
[8] = dTTP-bound TK2, one-site specific binding model
[9] = read-out: Kd (equilibrium binding constant), dTTP-bound TK2, one-site specific binding model
[10] = Kd (equilibrium binding constant), dTTP-free TK2, one-site specific binding model
[11] = dTTP-free TK2, one-site specific binding model

Row | Kd (recombinant human TK2 [3]; [6]) | fa (fractional accessibility) (recombinant human TK2 [3]; [7]) | ΔFmax (recombinant human TK2 [3]; [8]) | fractional initial accessible fluorescence (recombinant human TK2 [3]) | quenching of the fluorescence emission on addition of ligand (recombinant human TK2 [3]) | Ka (quenching constant of the accessible fraction) (recombinant human TK2 [3]; [7]) | Kd (recombinant human TK2 [3]; [9]) | Kd (recombinant human TK2 [3]; [10]) | fa (fractional accessibility) (recombinant human TK2 [3]; dTTP-free TK2, 21 °C) | ΔFmax (recombinant human TK2 [3]; [11]) | Structure (SMILES) | further results
1 | – | – | – | – | – | – | – | – | – | – | Nc1ncnc2c1ncn2[C@@H]1O[C@H](CO[P@](=O)(O)O[P@](=O)(O)O[P@@](=O)(O)S)[C@@H](O)[C@H]1O [ATPγS, adenosine 5′-(gamma-thio) triphosphate] | Kd (recombinant human TK2 [1]; Kd (dissociation constant), titrated to E–dC complex, 25 °C): 20 µM; Kd (recombinant human TK2 [1]; Kd (dissociation constant), titrated to E–dT complex, 25 °C): 0.93 µM; ΔG (Gibbs free energy) (recombinant human TK2 [1]; [4]): –0.18 ± 0.01 kcal/mol; ΔH (enthalpy changes) (recombinant human TK2 [1]; [4]): –7.5 ± 0.5 kcal/mol; ΔS (entropy changes) (recombinant human TK2 [1]; [4]): –24.9 cal/mol/deg; binding constant (recombinant human TK2 [1]; titrated to E–dT complex): 1.1 × 10^6 M^–1; ΔG (Gibbs free energy) (recombinant human TK2 [1]; [5]): –8.2 ± 0.1 kcal/mol; ΔH (enthalpy changes) (recombinant human TK2 [1]; [5]): –19.4 ± 0.8 kcal/mol; ΔS (entropy changes) (recombinant human TK2 [1]; [5]): –37.6 cal/mol/deg; ITC heat response / specific interaction (recombinant human TK2 [1]; titrated with either dTTP-bound or dTTP-free TK2): no heat response; binding to dCK alone (ITC) ([2]; absence of dC): does not bind; binding to the dCK–dC complex (ITC) ([2]; presence of dC): bind
2 | 6.94 ± 2.78 µM | 0.38 ± 0.04 | 12.77 ± 1.34 | 20–40% | caused quenching | – | – | – | – | – | Cc1cn([C@H]2C[C@H](N=[N+]=[N-])[C@@H](CO)O2)c(=O)[nH]c1=O [AZT, 3′-Azido-2′,3′-dideoxythymidine] | –
3 | – | 0.24 ± 0.04 | 17.81 ± 0.99 | 20–40% | caused quenching | 0.14 ± 0.02 μM^–1 | 6.17 ± 1.35 µM | – | – | – | Cc1cn([C@H]2C[C@H](F)[C@@H](CO)O2)c(=O)[nH]c1=O [FLT, 3′-fluoro-2′,3′-dideoxythymidine] | –
4 | 3.35 ± 0.81 µM | 0.29 ± 0.05 | 19.86 ± 0.94 | 20–40% | caused quenching | – | – | 5.64 ± 1.2 µM | 0.40 ± 0.10 | 67.5 ± 2.9 | Nc1ccn([C@H]2C[C@H](O)[C@@H](CO)O2)c(=O)n1 [dC, deoxycytidine] | ΔH (enthalpy changes) (recombinant human TK2 [1]; dTTP-bound enzyme, 25 °C): –23.4 ± 0.7 kcal/mol; ΔS (entropy changes) (recombinant human TK2 [1]; dTTP-bound enzyme, 25 °C): –7.9 cal/mol/deg
5 | – | 0.21 ± 0.02 | 19.74 ± 1.18 | 20–40% | caused quenching | 0.42 ± 0.03 μM^–1 | 4.42 ± 0.99 µM | – | – | – | Nc1ccn([C@H]2C[C@H](O)[C@@H](COP(=O)(O)O)O2)c(=O)n1 [dCMP, deoxycytidine monophosphate] | –
6 | – | – | – | – | – | – | – | – | – | – | Nc1ccn([C@H]2C[C@H](O)[C@@H](COP(=O)(O)OP(=O)(O)OP(=O)(O)O)O2)c(=O)n1 [dCTP, deoxycytidine triphosphate] | ITC heat changes in the isothermogram (recombinant human TK2 [1]; dTTP-free enzyme): no heat changes
7 | 3.26 ± 1.01 µM | 0.25 ± 0.01 | 21.95 ± 1.25 | – | caused quenching | 0.16 μM^–1 | – | 13.3 ± 1.2 µM | 0.17 ± 0.02 | 69.7 ± 3.1 | Cc1cn([C@H]2C[C@H](O)[C@@H](CO)O2)c(=O)[nH]c1=O [dT, thymidine] | binding constant, times higher than that of dC (recombinant human TK2 [1]; ITC): 5 times; binding constant, times higher than that of dTTP (recombinant human TK2 [1]; ITC): 65 times; binding affinity, times higher than that of dC (recombinant human TK2 [1]; ITC, dTTP-bound enzyme): 3 times; Kd (recombinant human TK2 [1]; Kd1 (high affinity), dTTP-bound enzyme, two-site binding model): 0.55 µM; ΔG (Gibbs free energy) (recombinant human TK2 [1]; dTTP-bound enzyme, 25 °C): –7.1 ± 0.2 kcal/mol; ΔH (enthalpy changes) (recombinant human TK2 [1]; dTTP-bound enzyme, 25 °C): –72.7 ± 0.2 kcal/mol; ΔS (entropy changes) (recombinant human TK2 [1]; dTTP-bound enzyme, 25 °C): –220 cal/mol/deg; Kd (recombinant human TK2 [1]; read-out: Kd2 (lower affinity), dTTP-bound enzyme, two-site binding model): 6.13 µM; fa, fraction of the initial fluorescence accessible (recombinant human TK2 [3]; dTTP-bound TK2, modified Stern–Volmer equation): 25%
8 | – | 0.21 ± 0.02 | 16.74 ± 0.53 | 20–40% | caused quenching | 0.79 ± 0.04 μM^–1 | 1.53 ± 0.28 µM | – | – | – | Cc1cn([C@H]2C[C@H](O)[C@@H](COP(=O)(O)O)O2)c(=O)[nH]c1=O [dTMP, deoxythymidine monophosphate] | –
9 | – | – | – | 20–40% | caused quenching | – | – | 3.64 ± 1.02 µM | 0.22 ± 0.01 | 57.6 ± 2.9 | Cc1cn([C@H]2C[C@H](O)[C@@H](CO[P@](=O)(O)O[P@@](=O)(O)OP(=O)(O)O)O2)c(=O)[nH]c1=O [dTTP, deoxythymidine triphosphate] | Kd (recombinant human TK2 [1]; Kd (dissociation constant), dTTP-free enzyme, 25 °C, Kd = 1/KB): 36 µM and 35.7 µM; binding constant (recombinant human TK2 [1]; dTTP-free TK2): 2.8 × 10^4 M^–1; ΔG (Gibbs free energy) (recombinant human TK2 [1]; dTTP-free enzyme, 25 °C): –6.0 ± 0.1 kcal/mol; ΔH (enthalpy changes) (recombinant human TK2 [1]; dTTP-free enzyme, 25 °C): 237.2 ± 0.2 kcal/mol; ΔS (entropy changes) (recombinant human TK2 [1]; dTTP-free enzyme, 25 °C): 816 cal/mol/deg; Ki (TK2): 2.5 µM and ~2.5 µM
